Here are results for 11 compounds from ChEMBL document CHEMBL5584271, “Synthesis and Biological Analysis of Iso-dimethyltryptamines in a Model of Light-Induced Retinal Degeneration” (2024).

Active and inactive are the calls of the source. No cut-off for these calls is given here.

Chain of 5-hydroxytryptamine receptor 2A (Homo sapiens) (P28223 whole entry): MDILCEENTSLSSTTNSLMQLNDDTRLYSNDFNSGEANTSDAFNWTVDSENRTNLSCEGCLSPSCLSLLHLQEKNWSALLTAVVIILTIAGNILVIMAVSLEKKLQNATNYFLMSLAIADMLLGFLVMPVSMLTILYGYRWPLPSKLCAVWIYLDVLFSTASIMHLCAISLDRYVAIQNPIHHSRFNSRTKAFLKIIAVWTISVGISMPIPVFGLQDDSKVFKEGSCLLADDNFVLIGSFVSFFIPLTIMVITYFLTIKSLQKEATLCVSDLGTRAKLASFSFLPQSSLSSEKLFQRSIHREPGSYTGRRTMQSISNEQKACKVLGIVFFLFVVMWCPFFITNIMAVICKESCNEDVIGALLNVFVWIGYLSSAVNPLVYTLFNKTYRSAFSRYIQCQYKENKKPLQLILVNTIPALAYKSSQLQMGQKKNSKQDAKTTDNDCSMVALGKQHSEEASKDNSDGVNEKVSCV

In the first assay the target is 5-hydroxytryptamine receptor 2B (Homo sapiens) (UniProt P41595). As to the kind of experiment: Binding affinity to 5-HT2B (unknown origin).
Chain of 5-hydroxytryptamine receptor 2B (Homo sapiens) (P41595 whole entry): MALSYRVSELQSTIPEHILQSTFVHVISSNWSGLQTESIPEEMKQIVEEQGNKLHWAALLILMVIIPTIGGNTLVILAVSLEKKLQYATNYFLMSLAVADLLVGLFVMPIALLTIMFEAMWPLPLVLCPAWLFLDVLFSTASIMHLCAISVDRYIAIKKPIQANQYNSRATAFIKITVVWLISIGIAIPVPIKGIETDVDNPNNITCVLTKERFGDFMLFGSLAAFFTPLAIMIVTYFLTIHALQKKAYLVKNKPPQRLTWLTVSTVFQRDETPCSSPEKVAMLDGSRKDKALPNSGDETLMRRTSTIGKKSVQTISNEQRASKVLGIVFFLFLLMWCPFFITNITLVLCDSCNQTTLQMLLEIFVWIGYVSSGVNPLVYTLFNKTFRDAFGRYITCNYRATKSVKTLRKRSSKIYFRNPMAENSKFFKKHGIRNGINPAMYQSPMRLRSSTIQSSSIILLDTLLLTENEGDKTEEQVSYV
Conditions: not given
Turning to `CCN(CC)C(=O)[C@H]1CN(C)[C@H]2Cc3c[nH]c4cccc(c34)[C@@H]1C2`, the outcome was inactive.

A further assay has as its target 5-hydroxytryptamine receptor 2A (Homo sapiens) (UniProt P28223). Put plainly: Binding affinity to 5-HT2A (unknown origin).
Conditions: not given
Take `CCN(CC)C(=O)[C@H]1CN(C)[C@H]2Cc3c[nH]c4cccc(c34)[C@@H]1C2`: the result was inactive.

For a further assay, the target named is T1, 5-hydroxytryptamine receptor 2C (Homo sapiens) (UniProt P28335).
T1 sequence (whole entry): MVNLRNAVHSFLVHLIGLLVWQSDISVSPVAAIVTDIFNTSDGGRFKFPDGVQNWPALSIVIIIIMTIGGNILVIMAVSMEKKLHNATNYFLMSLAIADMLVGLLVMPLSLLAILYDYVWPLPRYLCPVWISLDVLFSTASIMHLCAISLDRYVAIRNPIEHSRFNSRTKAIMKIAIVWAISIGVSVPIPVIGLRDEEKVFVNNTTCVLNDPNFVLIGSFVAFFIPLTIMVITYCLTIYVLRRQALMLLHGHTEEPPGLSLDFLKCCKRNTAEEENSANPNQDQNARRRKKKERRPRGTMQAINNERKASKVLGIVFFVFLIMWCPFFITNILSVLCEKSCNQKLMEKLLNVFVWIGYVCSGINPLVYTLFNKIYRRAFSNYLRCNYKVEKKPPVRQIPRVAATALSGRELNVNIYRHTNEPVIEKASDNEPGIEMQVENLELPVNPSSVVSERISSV
As to the kind of experiment: Binding affinity to 5-HT2C (unknown origin).
Conditions: not given
Regarding `CCN(CC)C(=O)[C@H]1CN(C)[C@H]2Cc3c[nH]c4cccc(c34)[C@@H]1C2`, the outcome was inactive.

In another assay the test system is Mus musculus. As to the kind of experiment: Protection against light-induced retinal degeneration in dark-adaptated BALB/c albino mouse assessed as reduction in ONL thinning at 10 mg/kg, ip dosed preincubated with compound for 15 to 30 mins of mydriasis followed by exposure to bright light at 15kLux for 30 mins by […]. The note with it: time 45-60 min. Type of assay: functional, organism-based. In a few lines: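 Dark-adapted BALB/c albino mice (5–8 weeks) were dosed ip at 10 mg/kg (vehicle 25% DMSO/75% saline) 30 min before 30 min of 15 kLux white light. Pupils were dilated with metaoxedrine/tropicamide at 30 and 15 min prior. One week later, OCT centred on the optic nerve head measured ONL thickness 500 μm from the ONH border, averaged over four quadrants. Analysis used Welch's ANOVA with Dunnett's T3 tests.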
In the case of `CCN(CC)C(=O)[C@H]1CN(C)[C@H]2Cc3c[nH]c4cccc(c34)[C@@H]1C2`, the result was inactive.

Consider `CN1C[C@@]2(C)C[C@]23c2cccc4[nH]cc(c24)C[C@@H]13`, for which the outcome was Active.

For `CN(C)CCn1cc(Cc2ccccn2)c2c(Br)cccc21`, the outcome was Active.

Consider `CN(C)CCn1cc(Cc2ccccn2)c2cc(F)ccc21`, for which the outcome was inactive.

`CN(C)CCn1cc(Cc2ccccn2)c2ccc(F)cc21`: the outcome was inactive.

Turning to `CN1C[C@@H](CO)C=C2c3cccc4[nH]cc(c34)C[C@@H]21`, the result was inactive.

In the case of `CN1C[C@]2(C)C[C@@]23c2cccc4[nH]cc(c24)C[C@H]13`, the outcome was Active.

For the compound `CN1C[C@@H](CO)C=C2c3cccc4[nH]cc(c34)C[C@H]21`, the result was Active.

In the case of `CN1C[C@H](CO)C=C2c3cccc4[nH]cc(c34)C[C@@H]21`, the result was inactive.

In the case of `CN1C[C@H](CO)C=C2c3cccc4[nH]cc(c34)C[C@H]21`, the outcome was Active.

For the next assay, the system named is Mus musculus. As to the kind of experiment: Protection against light-induced retinal degeneration in dark-adaptated BALB/c albino mouse assessed as reduction in ONL thinning at 10 mg/kg, ip dosed preincubated with compound for 15 to 30 mins of mydriasis followed by exposure to bright light at 15kLux for 30 mins by […] relative to control. Type of assay: functional. The arrangement: scale not given: the % may be the effect or the level left. The note with it: time 45-60 min. An outline of the steps:
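Same LIRD protocol in BALB/c mice aged 5–8 weeks: 10 mg/kg ip in 25% DMSO/saline 30 min before 30 min of 15 kLux white light, with mydriatics given beforehand. OCT imaging one week later, centred on the optic nerve head. ONL thickness measured 500 μm from the ONH border and averaged over four quadrants. Compared with vehicle; Welch's ANOVA with Dunnett's T3.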
As for `CC(C)C[C@H]1C(=O)N2CCC[C@H]2[C@]2(O)O[C@](NC(=O)[C@@H]3C=C4c5cccc6[nH]c(Br)c(c56)C[C@H]4N(C)C3)(C(C)C)C(=O)N12` [BROMOCRIPTINE], the Activity is given as 70%.

In another assay the test system is Mus musculus. As to the kind of experiment: Protection against light-induced retinal degeneration in dark-adaptated BALB/c albino mouse assessed as reduction in ERG a- and b-wave amplitude deterioration at 10 mg/kg, ip dosed preincubated with compound for 15 to 30 mins of mydriasis followed by exposure to bright light at 15kLux for 30 mins by electroretinography analysis relative to control. Type of assay: functional. The note with it: time 45-60 min. The arrangement: scale not given: the % may be the effect or the level left. An outline of the steps: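 BALB/c albino mice aged 5–8 weeks, dark-adapted overnight. Dosed 10 mg/kg ip in 25% DMSO/75% saline 30 min before light. Pupils dilated with metaoxedrin (20 mg/mL) plus tropicamide (4 mg/mL) at 30 and 15 min prior. Exposed to 15 kLux white light for 30 min, freely moving. ERG a- and b-wave amplitudes recorded one week later at 10 cd·s/m2 stimulus. Compared with vehicle; mean ± SEM.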
Turning to `CC(C)C[C@H]1C(=O)N2CCC[C@H]2[C@]2(O)O[C@](NC(=O)[C@@H]3C=C4c5cccc6[nH]c(Br)c(c56)C[C@H]4N(C)C3)(C(C)C)C(=O)N12` [BROMOCRIPTINE], the Activity is recorded as 70%.

For the next assay, the target named is T2, 5-hydroxytryptamine receptor 1A (Homo sapiens) (UniProt P08908).
T2 sequence (whole entry): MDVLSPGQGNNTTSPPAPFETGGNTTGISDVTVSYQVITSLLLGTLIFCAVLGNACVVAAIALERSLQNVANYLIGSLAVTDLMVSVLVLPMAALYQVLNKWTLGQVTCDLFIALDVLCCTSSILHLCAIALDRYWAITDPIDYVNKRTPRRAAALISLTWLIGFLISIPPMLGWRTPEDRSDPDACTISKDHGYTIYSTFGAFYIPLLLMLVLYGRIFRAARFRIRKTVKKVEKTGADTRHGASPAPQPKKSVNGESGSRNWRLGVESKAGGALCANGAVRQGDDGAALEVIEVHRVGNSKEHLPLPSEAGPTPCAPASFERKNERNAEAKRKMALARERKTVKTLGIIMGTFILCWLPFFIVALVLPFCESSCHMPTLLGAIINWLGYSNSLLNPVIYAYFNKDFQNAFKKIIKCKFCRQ
Put plainly: Binding affinity to 5-HT1A (unknown origin).
Conditions: not given
As for `CCN(CC)C(=O)[C@H]1CN(C)[C@H]2Cc3c[nH]c4cccc(c34)[C@@H]1C2`, the result was inactive.

A further assay relates to Mus musculus. Put plainly: Protection against light-induced retinal degeneration in dark-adaptated BALB/c albino mouse assessed as reduction in ERG a- and b-wave amplitude deterioration at 10 mg/kg, ip dosed preincubated with compound for 15 to 30 mins of mydriasis followed by exposure to bright light at 15kLux for 30 mins by electroretinography analysis. Type of assay: functional, organism-based. The note with it: time 45-60 min. An outline of the steps:
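BALB/c albino mice (5–8 weeks) were dark-adapted overnight and given 10 mg/kg ip in 25% DMSO/75% saline 30 min before light. Pupils were dilated with metaoxedrine (20 mg/mL) plus tropicamide (4 mg/mL) at 30 and 15 min prior. Freely moving mice received 30 min of 15 kLux white light. ERG a- and b-wave amplitudes were recorded one week later (10 cd·s/m2 stimulus). Analysis used Welch's ANOVA with Dunnett's T3 post hoc tests.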
Take `CCN(CC)C(=O)[C@H]1CN(C)[C@H]2Cc3c[nH]c4cccc(c34)[C@@H]1C2`: the result was inactive.

Consider `CN1C[C@@]2(C)C[C@]23c2cccc4[nH]cc(c24)C[C@@H]13`, for which the outcome was Active.

Take `CN(C)CCn1cc(Cc2ccccn2)c2c(Br)cccc21`: the result was Active.

Turning to `CN(C)CCn1cc(Cc2ccccn2)c2cc(F)ccc21`, the outcome was inactive.

In the case of `CN(C)CCn1cc(Cc2ccccn2)c2ccc(F)cc21`, the result was inactive.

For the compound `CN1C[C@@H](CO)C=C2c3cccc4[nH]cc(c34)C[C@@H]21`, the result was inactive.

In the case of `CN1C[C@]2(C)C[C@@]23c2cccc4[nH]cc(c24)C[C@H]13`, the outcome was Active.

With `CN1C[C@@H](CO)C=C2c3cccc4[nH]cc(c34)C[C@H]21`, the result was Active.

Take `CN1C[C@H](CO)C=C2c3cccc4[nH]cc(c34)C[C@@H]21`: the outcome was inactive.

Take `CN1C[C@H](CO)C=C2c3cccc4[nH]cc(c34)C[C@H]21`: the result was Active.
